Measurements as given in the RNAGym collection of RNA variant scans (doi:10.1038/s41586-018-0170-7).

B1: tRNA (parent)
chain: GUUCCGUUGGCGUAAUGGUAACGCGUCUCCCUCCUAAGGAGAAGACUGCGGGUUCGAGUCCCGUACGGAACG

Variants of: B1
Test: yeast fitness, log relative to wild type (ln ratio); higher = fitter; tRNA-Arg(CCU), competitive growth, 37 C, 1 M NaCl
Method in brief: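 Genotype fitness is expressed as the natural log of its generations over those of the wild type. Each pool of the tRNA-Arg(CCU) variant library, carried on a HIS3 centromeric plasmid in BY4742 lacking the chromosomal gene, came from one of two independent transformations and grew 4 generations in SC-HIS at 30 °C before ~6.5 generations (~26.5 h) in SC-HIS 1M NaCl at 37 °C. Generation numbers used OD-scaled log2 output/input frequencies from 125 bp paired-end Illumina sequencing, combined across replicates by inverse-variance weighting.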

Variant	yeast fitness (ln)
GCUCCAUUGGCGUAAUGGUAACGCGUUUCCCUCCUAAGGAGACGAUUGCGGGUUCGAGUCCCGUACGGGUUG [U2C G6A C27U A43C C46U A69G A70U C71U]	-0.359
GCUCCAUUGGCGUAAUGGUAACGCGUUUCCCUCCUAAGGAGACGACUGCGGGUUCGAGUCCCGUACGGGGUG [U2C G6A C27U A43C A69G A70G C71U]	-0.256
GCUCCAUUGGCGUAAUGGUAACGCGUUUCCCUCCUAAGGAGACGAUUGCGGGUUCGAGUCCCGUACGGAUUG [U2C G6A C27U A43C C46U A70U C71U]	-0.113
GCUCCAUUGGCGUAAUGGUAACGCGUUUCCCUCCUAAGGAGACGACUGCGGGUUCGAGUCCCGUACGGAGUG [U2C G6A C27U A43C A70G C71U]	-0.156
GCUCCAUUGGCGUAAUGGUAACGCGUUUCCCUCCUAAGGAGACGACUGCGGGUUCGAGUCCCGUACGGAUUG [U2C G6A C27U A43C A70U C71U]	-0.243
GCUCCAUUGGCGUAAUGGUAACGCGUUUCCCUCCUAAGGAGACGAUUGCGGGUUCGAGUCCCGUACGGAUCG [U2C G6A C27U A43C C46U A70U]	-0.0327
GCUCCAUUGGCGUAAUGGUAACGCGUUUCCCUCCUAAGGAGACGAUUGCGGGUUCGAGUCCCGUACGGAGCG [U2C G6A C27U A43C C46U A70G]	-0.133
GCUCCAUUGGCGUAAUGGUAACGCGUCUCCCUCCUAAGGAGAAGACUGCGGGUUCGAGUCCCGUACGGGUCG [U2C G6A A69G A70U]	-0.0533
GCUCCAUUGGCGUAAUGGUAACGCGUUUCCCUCCUAAGGAGACGAUUGCGGGUUCGAGUCCCGUAAGGAUUG [U2C G6A C27U A43C C46U C66A A70U C71U]	-0.268
GCUCCAUUGGCGUAAUGGUAACGCGUUUCCCUCCUAAGGAGACGAUUGCGGGUUCGAGUCCCGUAUGGAACG [U2C G6A C27U A43C C46U C66U]	-0.0567
GCUCCAUUGGCGUAAUGGUAACGCGUUUCCCUCCUAAGGAGACGAUUGCGGGUUCGAGUCCCGUAAGGAGUG [U2C G6A C27U A43C C46U C66A A70G C71U]	-0.0721
GCUCCAUUGGCGUAAUGGUAACGCGUUUCCCUCCUAAGGAGACGACUGCGGGUUCGAGUCCCGUACGGAACG [U2C G6A C27U A43C]	-0.0322
GCUCCAUUGGCGUAAUGGUAACGCGUUUCCCUCCUAAGGAGACGACUGCGGGUUCGAGUCCCGUACGGAGCG [U2C G6A C27U A43C A70G]	-0.153
GCUCCAUUGGCGUAAUGGUAACGCGUUUCCCUCCUAAGGAGACGACUGCGGGUUCGAGUCCCGUACGGAUCG [U2C G6A C27U A43C A70U]	-0.108
GCUCCAUUGGCGUAAUGGUAACGCGUUUCCCUCCUAAGGAGACGACUGCGGGUUCGAGUCCCGUACGGGAUG [U2C G6A C27U A43C A69G C71U]	-0.29
GCUCCAUUGGCGUAAUGGUAACGCGUUUCCCUCCUAAGGAGACGAUUGCGGGUUCGAGUCCCGUACGGGAUG [U2C G6A C27U A43C C46U A69G C71U]	-0.113
GCUCCAUUGGCGUAAUGGUAACGCGUUUCCCUCCUAAGGAGACGAUUGCGGGUUCGAGUCCCGUAAGGAUCG [U2C G6A C27U A43C C46U C66A A70U]	-0.0497
GCUCCAUUGGCGUAAUGGUAACGCGUUUCCCUCCUAAGGAGACGAUUGCGGGUUCGAGUCCCGUAAGGAGCG [U2C G6A C27U A43C C46U C66A A70G]	-0.101
GCUCCAUUGGCGUAAUGGUAACGCGUCUCCCUCCUAAGGAGAAGACUGCGGGUUCGAGUCCCGUACGGAGCG [U2C G6A A70G]	-0.0119

Variant	yeast fitness (ln)
GCUCCAUUGGCGUAAUGGUAACGCGUCUCCCUCCUAAGGAGAAGACUGCGGGUUCGAGUCCCGUACGGAUCG [U2C G6A A70U]	-0.0455
GCUCCAUUGGCGUAAUGGUAACGCGUUUCCCUCCUAAGGAGACGAUUGCGGGUUCGAGUCCCGUAAGGGGUG [U2C G6A C27U A43C C46U C66A A69G A70G C71U]	-0.19
GCUCCAUUGGCGUAAUGGUAACGCGUCUCCCUCCUAAGGAGAAGACUGCGGGUUCGAGUCCCGUACGGGAUG [U2C G6A A69G C71U]	-0.176
GCUCCAUUGGCGUAAUGGUAACGCGUUUCCCUCCUAAGGAGACGACUGCGGGUUCGAGUCCCGUACGGGGCG [U2C G6A C27U A43C A69G A70G]	-0.211
GCUCCAUUGGCGUAAUGGUAACGCGUUUCCCUCCUAAGGAGACGACUGCGGGUUCGAGUCCCGUACGGGUCG [U2C G6A C27U A43C A69G A70U]	-0.215
GCUCCAUUGGCGUAAUGGUAACGCGUCUCCCUCCUAAGGAGAAGACUGCGGGUUCGAGUCCCGUACGGGGUG [U2C G6A A69G A70G C71U]	-0.394
GCUCCAUUGGCGUAAUGGUAACGCGUUUCCCUCCUAAGGAGACGAUUGCGGGUUCGAGUCCCGUAUGGGGUG [U2C G6A C27U A43C C46U C66U A69G A70G C71U]	-0.0764
GCUCCAUUGGCGUAAUGGUAACGCGUUUCCCUCCUAAGGAGACGAUUGCGGGUUCGAGUCCCGUACGGGGUG [U2C G6A C27U A43C C46U A69G A70G C71U]	-0.13
GCUCCAUUGGCGUAAUGGUAACGCGUUUCCCUCCUAAGGAGACGAUUGCGGGUUCGAGUCCCGUACGGGGCG [U2C G6A C27U A43C C46U A69G A70G]	-0.0933
GCUCCAUUGGCGUAAUGGUAACGCGUUUCCCUCCUAAGGAGACGAUUGCGGGUUCGAGUCCCGUACGGGUCG [U2C G6A C27U A43C C46U A69G A70U]	-0.122
GCUCCAUUGGCGUAAUGGUAACGCGUUUCCCUCCUAAGGAGACGAUUGCGGGUUCGAGUCCCGUACGGAACG [U2C G6A C27U A43C C46U]	-0.0171
GCUCCAUUGGCGUAAUGGUAACGCGUUUCCCUCCUAAGGAGAAGACUGCGGGUUCGAGUCCCGUACGGAACG [U2C G6A C27U]	-0.0332
GCUCCAUUGGCGUAAUGGUAACGCGUUUCCCUCCUAAGGAGACGAUUGCGGGUUCGAGUCCCGUACGGAGUG [U2C G6A C27U A43C C46U A70G C71U]	-0.0979
GCUCCAUUGGCGUAAUGGUAACGCGUUUCCCUCCUAAGGAGACGAUUGCGGGUUCGAGUCCCGUAAGGAAUG [U2C G6A C27U A43C C46U C66A C71U]	-0.216
GCUCCAUUGGCGUAAUGGUAACGCGUUUCCCUCCUAAGGAGACGACUGCGGGUUCGAGUCCCGUACGGGUUG [U2C G6A C27U A43C A69G A70U C71U]	-0.384
GCUCCAUUGGCGUAAUGGUAACGCGUCUCCCUCCUAAGGAGAAGACUGCGGGUUCGAGUCCCGUACGGAGUG [U2C G6A A70G C71U]	-0.105
GCUCCAUUGGCGUAAUGGUAACGCGUCUCCCUCCUAAGGAGAAGACUGCGGGUUCGAGUCCCGUACGGAUUG [U2C G6A A70U C71U]	-0.0821
GCUCCAUUGGCGUAAUGGUAACGCGUCUCCCUCCUAAGGAGAAGACUGCGGGUUCGAGUCCCGUACGGGUUG [U2C G6A A69G A70U C71U]	-0.174
GCUCCAUUGGCGUAAUGGUAACGCGUUUCCCUCCUAAGGAGACGAUUGCGGGUUCGAGUCCCGUAUGGGGCG [U2C G6A C27U A43C C46U C66U A69G A70G]	-0.0296
